Experimental data published in ChEMBL document CHEMBL1131203, “Second generation "peptoid" CCK-B receptor antagonists: identification and development of N-(adamantyloxycarbonyl)-alpha-methyl-(R)-tryptophan derivative (CI-1015) with an improved pharmacokinetic profile” (J Med Chem, 1998).

What was measured:
[1] = Pharmacokinetic parameter tmax was evaluated in HP-beta-CD solution at a dose of 20 mg/kg orally; type: ADME, organism-based; parameters: dose 20 mg/kg, route oral; details: in vivo, po
Outline: (§1)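 Fasted male Wistar rats, groups of 3–4, given a single oral 20 mg/kg dose in the stated vehicle. Heparinized plasma was collected from an implanted jugular-vein cannula at serial times out to 24 h, kept frozen, and assayed by validated HPLC-fluorescence. Cmax, tmax, AUC(0–∞) and terminal t1/2 were obtained by noncompartmental analysis. Values are means (%RSD).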

[2] = Pharmacokinetic parameter AUC evaluated in 0.5% methylcellulose suspension at a dose of 20 mg/kg orally; type: ADME, organism-based; parameters: dose 20 mg/kg, route oral; details: in vivo, po; outline: as §1
[3] = Pharmacokinetic parameter Tmax was evaluated in 0.5% methylcellulose suspension; details: in vivo
[4] = Maximum plasma concentration was evaluated in 0.5% methylcellulose suspension at a dose of 20 mg/kg orally; type: ADME, organism-based; parameters: dose 20 mg/kg, route oral; details: po; outline: as §1
[5] = Maximum plasma concentration was evaluated in HP-beta-CD solution at a dose of 20 mg/kg orally; type: ADME, organism-based; parameters: dose 20 mg/kg, route oral; details: po; outline: as §1
[6] = Pharmacokinetic parameter AUC was evaluated in 10% PEG suspension at a dose of 20 mg/kg orally; type: ADME, organism-based; parameters: dose 20 mg/kg, route oral; details: in vivo, po; outline: as §1
[7] = Pharmacokinetic parameter half-life was evaluated in 10% PEG suspension at a dose of 20 mg/kg orally; type: ADME, organism-based; parameters: dose 20 mg/kg, route oral; details: in vivo, po; outline: as §1
[8] = Maximum plasma concentration was evaluated in 10% of PEG suspension at a dose of 20 mg/kg orally; type: ADME, organism-based; parameters: dose 20 mg/kg, route oral; details: po; outline: as §1
[9] = Pharmacokinetic parameter AUC was evaluated in HP-beta-CD solution at a dose of 20 mg/kg orally; type: ADME, organism-based; parameters: dose 20 mg/kg, route oral; details: in vivo, po; outline: as §1
[10] = Pharmacokinetic parameter tmax was evaluated in 100% PEG solution at a dose of 20 mg/kg orally; type: ADME, organism-based; parameters: dose 20 mg/kg, route oral; details: in vivo, po; outline: as §1
[11] = tested on: Mus musculus; assay: Concentration in forebrain after 20 min of injection at a concentration of 1 mg/kg, iv in mice; type: functional
Outline: (§2)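 Ex vivo binding: mice were dosed iv with compound or vehicle, given either as saline or as 10% EtOH–60% propylene glycol–30% saline. Forebrains were taken at 5, 10 or 20 min, homogenized in HEPES buffer with bacitracin at pH 7.2, and incubated with 50 pM [125I]BH-CCK8s for 2 h at 22 °C. After filtration, bound radioligand was gamma-counted and read against calibration curves prepared in vehicle tissue. Detection limit was about 1 pmol/forebrain. n = 3–13.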

[12] = Pharmacokinetic parameter half-life was evaluated in 100% PEG solution at a dose of 20 mg/kg orally; type: ADME, organism-based; parameters: dose 20 mg/kg, route oral; details: in vivo, po; outline: as §1
[13] = Pharmacokinetic parameter half-life evaluated in HP-beta-CD solution at a dose of 20 mg/kg orally; type: ADME, organism-based; parameters: dose 20 mg/kg, route oral; details: in vivo, po; outline: as §1
[14] = Pharmacokinetic parameter AUC was evaluated in 100% PEG solution at a dose of 20 mg/kg orally; type: ADME, organism-based; parameters: dose 20 mg/kg, route oral; details: in vivo, po; outline: as §1
[15] = biological target: T1, Cholecystokinin receptor type A (Rattus norvegicus, UniProt P30551); assay: Inhibitory concentration against radioligand [125I]Bolton-Hunter labeled CCK-8 to cholecystokinin type A receptor in the rat pancreas
T1 sequence (P30551 whole entry): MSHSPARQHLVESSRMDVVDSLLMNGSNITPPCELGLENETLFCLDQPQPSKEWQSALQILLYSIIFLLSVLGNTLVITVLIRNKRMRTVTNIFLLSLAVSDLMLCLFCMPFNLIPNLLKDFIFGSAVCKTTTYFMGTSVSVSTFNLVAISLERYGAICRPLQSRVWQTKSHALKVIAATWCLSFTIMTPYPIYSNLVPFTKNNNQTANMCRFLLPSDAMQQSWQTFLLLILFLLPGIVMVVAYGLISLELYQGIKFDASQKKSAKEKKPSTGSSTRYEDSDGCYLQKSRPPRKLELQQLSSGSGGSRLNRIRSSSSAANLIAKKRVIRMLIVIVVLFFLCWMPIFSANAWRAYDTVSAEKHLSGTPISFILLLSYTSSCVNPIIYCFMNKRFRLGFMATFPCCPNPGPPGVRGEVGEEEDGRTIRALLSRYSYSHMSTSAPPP

[16] = tested on: Mus musculus; assay: Concentration in forebrain after 5 min of injection at a concentration of 1 mg/kg, iv in mice; type: functional; outline: as §2
[17] = Absolute oral bioavailability was evaluated in 0.5% methylcellulose suspentionat a dose of 20 mg/kg orally; type: ADME, organism-based; details: eutheria, in vivo
Outline: (§3)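 Fasted male Wistar rats, groups of 3–4, given a single 20 mg/kg dose po or iv in the stated vehicle. Heparinized plasma was drawn from a jugular-vein cannula at serial times out to 24 h and assayed by validated HPLC-fluorescence. Absolute bioavailability is the dose-normalized ratio of AUC after po dosing to AUC after iv dosing.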

[18] = Pharmacokinetic parameter tmax was evaluated in 10% PEG suspension at a dose of 20 mg/kg orally; type: ADME, organism-based; parameters: dose 20 mg/kg, route oral; details: in vivo, po; outline: as §1
[19] = tested on: Mus musculus; assay: Concentration in forebrain after 10 min of injection at a concentration of 1 mg/kg, iv in mice; type: functional; outline: as §2
[20] = Oral bioavailability (dosed in HP-beta-CD solution) (dose 20 mg/kg p.o.); type: ADME, organism-based; details: eutheria, in vivo; outline: as §3
[21] = Absolute oral bioavailability was evaluated in 10% PEG suspension at a dose of 20 mg/kg orally; type: ADME, organism-based; details: eutheria, in vivo; outline: as §3
[22] = Maximum plasma concentration was evaluated in 100% of PEG solution at a dose of 20 mg/kg orally; type: ADME, organism-based; parameters: dose 20 mg/kg, route oral; details: po; outline: as §1
[23] = Pharmacokinetic parameter half-life was evaluated in 0.5% methylcellulose suspension at a dose of 20 mg/kg orally; type: ADME, organism-based; parameters: dose 20 mg/kg, route oral; details: in vivo, po; outline: as §1
[24] = Absolute oral bioavailability was evaluated in 100% PEG solution; type: ADME, organism-based; details: eutheria, in vivo; outline: as §3
[25] = Maximum plasma concentration evaluated in HP-beta-CD solution at a dose of 20 mg/kg orally; type: ADME, organism-based; parameters: dose 20 mg/kg, route oral; details: po; outline: as §1
[26] = tested on: Mus musculus; assay: Concentration in forebrain after intravenous injection evaluated after 10 min. at a dose of 1 mg/kg; type: functional; outline: as §2
[27] = biological target: T2, Gastrin/cholecystokinin type B receptor (Mus musculus, UniProt P56481); assay: Inhibitory concentration against radioligand [125I]Bolton-Hunter labeled CCK-8 to cholecystokinin type B receptor in the mouse cerebral cortex; type: tissue-based
T2 sequence (P56481 whole entry): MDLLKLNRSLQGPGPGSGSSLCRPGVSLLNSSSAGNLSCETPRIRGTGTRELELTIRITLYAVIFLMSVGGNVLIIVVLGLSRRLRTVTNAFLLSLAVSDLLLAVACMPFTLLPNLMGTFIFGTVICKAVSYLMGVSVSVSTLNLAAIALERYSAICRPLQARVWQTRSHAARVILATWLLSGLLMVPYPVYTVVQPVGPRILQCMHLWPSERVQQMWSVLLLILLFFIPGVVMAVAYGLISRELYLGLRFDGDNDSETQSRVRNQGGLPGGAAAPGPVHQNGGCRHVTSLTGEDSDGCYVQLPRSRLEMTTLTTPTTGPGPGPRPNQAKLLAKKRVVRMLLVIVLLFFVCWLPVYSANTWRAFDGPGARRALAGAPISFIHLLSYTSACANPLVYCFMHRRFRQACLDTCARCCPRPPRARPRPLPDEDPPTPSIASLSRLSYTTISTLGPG

[28] = tested on: Mus musculus; assay: Concentration in forebrain after intravenous injection evaluated after 20 min. at a dose of 1 mg/kg; type: functional; outline: as §2
[29] = Pharmacokinetic parameter tmax evaluated in 0.5% methylcellulose suspension at a dose of 20 mg/kg orally; type: ADME, organism-based; parameters: dose 20 mg/kg, route oral; details: in vivo, po; outline: as §1
[30] = Pharmacokinetic parameter half-life was evaluated in DMA:H2O solution at a dose of 20 mg/kg orally; type: ADME, organism-based; parameters: dose 20 mg/kg, route oral; details: in vivo, po; outline: as §1
[31] = Maximum plasma concentration was evaluated in DMA:H2O solution at a dose of 20 mg/kg orally; type: ADME, organism-based; parameters: dose 20 mg/kg, route oral; details: po; outline: as §1
[32] = Pharmacokinetic parameter tmax was evaluated in DMA:H2O solution at a dose of 20 mg/kg orally; type: ADME, organism-based; parameters: dose 20 mg/kg, route oral; details: in vivo, po; outline: as §1
[33] = tested on: Mus musculus; assay: Concentration in forebrain after intravenous injection evaluated after 5 min. at a dose of 1 mg/kg; type: functional; outline: as §2
[34] = Pharmacokinetic parameter half-life was evaluated in 100% PEG solution; type: ADME, organism-based; details: in vivo; outline: as §1
[35] = Ratio of IC50 towards CCK-A receptor and CCK-B receptor
[36] = Absolute oral bioavailability was evaluated in DMA:H2O solution at a dose of 20 mg/kg orally; type: ADME, organism-based; details: eutheria, in vivo; outline: as §3
[37] = Pharmacokinetic parameter half-life was evaluated in HP-beta-CD solution at a dose of 20 mg/kg orally; type: ADME, organism-based; parameters: dose 20 mg/kg, route oral; details: in vivo, po; outline: as §1
[38] = Absolute oral bioavailability was evaluated in 100% PEG solution at a dose of 20 mg/kg orally; type: ADME, organism-based; details: eutheria, in vivo; outline: as §3
[39] = Maximum plasma concentration evaluated in 100% PEG solution at a dose of 20 mg/kg orally; type: ADME, organism-based; parameters: dose 20 mg/kg, route oral; details: po; outline: as §1
[40] = Absolute oral bioavailability evaluated in 0.5% methylcellulose suspentionat a dose of 20 mg/kg orally; type: ADME, organism-based; details: eutheria, in vivo; outline: as §3
[41] = Pharmacokinetic parameter AUC was evaluated in DMA:H2O solution at a dose of 20 mg/kg orally; type: ADME, organism-based; parameters: dose 20 mg/kg, route oral; details: in vivo, po; outline: as §1
[42] = Pharmacokinetic parameter AUC was evaluated in 0.5% methylcellulose suspension at a dose of 20 mg/kg orally; type: ADME, organism-based; parameters: dose 20 mg/kg, route oral; details: in vivo, po; outline: as §1

`C[C@](Cc1c[nH]c2ccccc12)(NC(=O)OC1C2CC3CC(C2)CC1C3)C(=O)N[C@@H]1CCCC[C@H]1O` (some centres undefined) showed a Tmax [1] of 1.8 h, an AUC [2] of 673 ng·h/mL and a Tmax [3] of 3 h. The Cmax [4] was 185 ng/mL, the Cmax [5] was 756 ng/mL and the AUC [6] was 953 ng·h/mL. It also gave a half-life [7] of 1.1 h, a Cmax [8] of 203 ng/mL and an AUC [9] of 2130 ng·h/mL. For the same compound, the Tmax [10] was 1 h, the Brain level [11] was 166 pmol/forebrain and the half-life [12] was 1.3 h. It also gave a half-life [13] of 0.9 h, an AUC [14] of 724 ng·h/mL and an IC50 [15] of 2900 nM. The Brain level [16] was 177 pmol/forebrain, the bioavailability [17] was 8.9% and the Tmax [18] was 3.5 h. It also gave a Brain level [19] of 154 pmol/forebrain, a bioavailability [20] of 28% and a bioavailability [21] of 13%. For the same compound, the Cmax [22] was 219 ng/mL, the half-life [23] was 1 h and the bioavailability [24] was 9.6%.
With `C[C@](Cc1c[nH]c2ccccc12)(NC(=O)OC1C2CC3CC(C2)CC1C3)C(=O)N[C@H](CO)Cc1ccccc1` (some centres undefined) the Tmax [1] was 0.9 h, the Cmax [25] was 416 ng/mL and the Brain level [26] was 68 pmol/forebrain. The Cmax [4] was 42 ng/mL, the IC50 [27] was 6.3 nM and the Brain level [28] was 43 pmol/forebrain. It also gave a Tmax [29] of 2.9 h, a half-life [30] of 2.3 h and a Cmax [31] of 212 ng/mL. The Tmax [32] was 1.2 h, the Brain level [33] was 40 pmol/forebrain and the half-life [34] was 1.1 h. It also gave a Ratio [35] of 123, an AUC [9] of 1440 ng·h/mL and a bioavailability [36] of 9.6%. It also gave a Tmax [10] of 2.8 h, a half-life [37] of 1.5 h and a bioavailability [38] of 9.6%. The AUC [14] was 886 ng·h/mL, the Cmax [39] was 167 ng/mL and the bioavailability [40] was 2%. It also gave an IC50 [15] of 780 nM, an AUC [41] of 890 ng·h/mL and a bioavailability [20] of 16%. It also gave an AUC [42] of 188 ng·h/mL.
